Pf Dd2 inh – blocks growth of Plasmodium falciparum Dd2 parasites | 94,000 compounds, 2.3% hits | AID 1159554 | P. falciparum Dd2 growth, SYBR Green, 72 h; active compounds read low | activity change, % at 10 µM; in the data active = activity change below about -80%; inconclusive = no clear call, values can overlap the other calls
T cruzi growth-1 – T. cruzi proliferation inhibition | T. cruzi beta-gal in NIH3T3, GalScreen luminescence, 90 h | inhibition, % at 8.34 µM | 77,000 compounds, 5.9% hits | AID 624255;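 active = mean inhibition above about 93%, with at least 55% of replicates each passing it, limit read from the data, passing the limit was not always enough; inconclusive = only one of those two conditions holds; inactive = neither condition holds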
KDM4C inh – inhibitors of human demethylase GASC-1 KDM4C | Q9H3R0 | GST-KDM4C 2-372, H3K9me3 peptide, LANCE TR-FRET | inhibition, % at 12.5 µM | 96,000 compounds, 0.15% hits | AID 720574;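 active = mean replicate inhibition above about 25%, with at least 55% of replicates also reaching it, limit read from the data, passing the limit was not always enough; inconclusive = only one of those two conditions met; inactive = neither condition met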
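Test system – GST-tagged GASC-1 (JMJD2C) catalytic fragment, aa 2-372 · Medium – HEPES buffer, pH 7.5, plus ascorbate · Reagent – H3K9me3 peptide with Fe(II)/2OG · Compound – one test concentration per compound · Timing – 30 min reaction, 60 min detection, RT · Technique – TR-FRET with Eu antibody and ULight streptavidin, EDTA stop · Read-out basis – inhibition from TR-FRET ratio decrease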
IDH1 mut inh – blocks human IDH1 R132H reductase activity. O75874. diaphorase/resazurin fluorescence, 60 min. inhibition, % at 10 µM. 70,000 compounds, 0.18% hits; in the data active = inhibition above about 34%; inconclusive = no clear call, values can overlap the other calls; inactive = below about 11%;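 note: 0% = DMSO and 100% = no enzyme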
Target sequence (O75874 whole entry R132H): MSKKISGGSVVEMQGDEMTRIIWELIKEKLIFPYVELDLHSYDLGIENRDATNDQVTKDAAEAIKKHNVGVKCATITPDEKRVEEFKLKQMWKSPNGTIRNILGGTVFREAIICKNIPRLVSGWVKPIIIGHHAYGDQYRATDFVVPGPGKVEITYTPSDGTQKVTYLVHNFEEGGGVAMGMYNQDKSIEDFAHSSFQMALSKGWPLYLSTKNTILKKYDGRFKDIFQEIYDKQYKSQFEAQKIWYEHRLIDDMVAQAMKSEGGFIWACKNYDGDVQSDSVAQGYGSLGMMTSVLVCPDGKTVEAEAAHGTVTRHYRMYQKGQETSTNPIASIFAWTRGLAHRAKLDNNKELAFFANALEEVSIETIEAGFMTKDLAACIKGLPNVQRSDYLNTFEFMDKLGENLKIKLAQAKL
T cruzi growth-2 – Trypanosoma cruzi proliferation inhibition; shares compounds with T cruzi growth-1; T. cruzi beta-gal in NIH3T3, GalScreen luminescence, 90 h; inhibition, % at 8.35 µM; 5,600 compounds, 72% hits;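 active = mean replicate inhibition above about 95% and at least 55% of replicates individually reaching it, limit read from the data; inconclusive = only one of the two criteria is met; inactive = neither criterion is met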
T cruzi growth-3 – Trypanosoma cruzi proliferation inhibition | shares compounds with T cruzi growth-1 | T. cruzi beta-gal in NIH3T3, GalScreen luminescence, 90 h | inhibition, % at 2.09 µM | 5,600 compounds, 21% hits | AID 651740;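 active = mean inhibition above about 95%, with at least 55% of replicates also reaching it, limit read from the data; inconclusive = meets just one of the two conditions; inactive = meets neither condition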;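 note: plate controls were neutral control median for no effect and positive control median for full effect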
NIH3T3 tox – kills mouse NIH/3T3 fibroblasts. shares compounds with T cruzi growth-1. NIH/3T3 viability, CellTiter-Glo ATP luminescence, 90 h. cytotoxicity (signal decrease), % at 8.35 µM. 5,600 compounds, 14% hits. AID 651742;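 active = mean signal decrease across replicates above about 35% based on untreated-well scatter, with enough replicates individually passing, limit read from the data; inconclusive = no rule stated though some were filed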;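 note: 0% = median of neutral control wells and 100% = median of positive control wells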
NIH3T3 tox 2 – cytotoxicity in mouse NIH/3T3 fibroblasts. shares compounds with T cruzi growth-1. NIH/3T3 viability, CellTiter-Glo ATP luminescence, 90 h. inhibition, % at 24.9 µM. 5,600 compounds, 56% hits. AID 651744;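 active = mean loss of cell viability signal at or above a set limit, and enough replicates individually reaching it; inconclusive = meets only the mean limit or only the replicate share; inactive = meets neither condition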;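 note: 0% = median of neutral control wells and 100% = median of positive control wells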
Starred values were filed as active, the others as inactive; ? = inconclusive; . = not tested or not shown; ! = a repeat was not active. Hits are enriched below; roughly 5.9% of the tested compounds scored in any of these assays.

SMILES	Pf Dd2 inh	T cruzi growth-1	KDM4C inh	IDH1 mut inh	T cruzi growth-2	T cruzi growth-3	NIH3T3 tox	NIH3T3 tox 2
O=C1C(=O)N(CCN2CCOCC2)C(c2ccncc2)C1C(=O)c1cc2ccccc2o1 (stereo not given)	.	.	.	0	.	.	.	.
C[C@H](CO)N1C[C@H](C)[C@@H](CN(C)C(=O)Nc2cccc3ccccc23)OCCCC[C@H](C)Oc2ccc(NC(=O)Nc3ccccc3)cc2C1=O	12	55	1	1	.	.	.	.
C[C@H](CO)N1C[C@H](C)[C@H](CN(C)Cc2ccccn2)Oc2cc(Br)ccc2S1(=O)=O	-1	-9	3	-2	.	.	.	.
OC[C@H]1[C@H](c2ccc(C#Cc3cccnc3)cc2)[C@@H]2CN(Cc3ccccc3F)CCCCN12	-71	112*	0	.	111*	52	28	103*
Cc1cc(=O)oc2cc(OC(C)C(=O)Nc3ccccc3[N+](=O)[O-])ccc12 (stereo not given)	.	.	.	0	.	.	.	.
Cc1ccc(-c2ccc3c(c2)O[C@H](CN(C)C(=O)C2CCC2)[C@H](C)CN([C@@H](C)CO)S3(=O)=O)cc1	-50	121*	2	.	83	73	41*	78*
N#C[C@H]1[C@@H](c2ccc(C#CC3CC3)cc2)[C@@H](CO)N1S(=O)(=O)c1ccccc1	-13	96*	5	.	107*	63	-7	36*
C[C@H](CO)N1C[C@H](C)[C@@H](CN(C)Cc2cccnc2)Oc2cc(C#CCN(C)C)ccc2S1(=O)=O	-49	104*	3	0	103*	104*	23	21
COc1ccccc1-c1ccc([C@@H]2[C@@H](C#N)N(C(=O)CN(C)C)[C@H]2CO)cc1	1	58	1	.	.	.	.	.
Cc1ccc(NC(=O)COc2c(C)cc(Cl)cc2Cl)c([N+](=O)[O-])c1	.	.	.	0	.	.	.	.
COc1cccc(C#Cc2ccc3c(c2)O[C@@H](CN(C)S(=O)(=O)c2ccccc2F)[C@@H](C)CN([C@@H](C)CO)S3(=O)=O)c1	-44	?	7	1	102*	52	-3	9
C[C@H](CO)N1C[C@H](C)[C@H](CN(C)Cc2ccc(C(=O)Nc3ccccc3N)cc2)OCc2cnnn2CCCC1=O	-26	106*	-1	-5	108*	59	18	26
CN(C)C(=O)c1cccc(-c2ccc3c(c2)[C@@H]2[C@@H](CCN2S(=O)(=O)c2cn(C)cn2)[C@@H](CO)N3)c1	16	?	0	.	103*	40	14	-9
C[C@H]1CN([C@@H](C)CO)C(=O)c2cc(C#Cc3ccccn3)cnc2O[C@@H]1CN(C)Cc1ccccc1	-43	121*!	0	0	107*	25	-4	-6
CNC[C@H]1Oc2cc(C#CCC3CCCC3)ccc2S(=O)(=O)N([C@@H](C)CO)C[C@@H]1C	-66	?	-2	0	-27	-20	-2	-6
COc1cc(Cl)c(C)cc1NC(=O)C(CC(C)C)N1C(=O)c2ccccc2C1=O (stereo not given)	.	.	.	3	.	.	.	.
Cc1ccc(S(=O)(=O)N(C)C[C@@H]2OCCCC[C@@H](C)Oc3ccc(NS(=O)(=O)c4cccs4)cc3C(=O)N([C@@H](C)CO)C[C@H]2C)cc1	-43	86	8	?	.	.	.	.
Cc1ccc(-c2nnc(SCC(=O)Nc3ccc(Br)c(C)c3C)o2)cc1	.	.	.	4	.	.	.	.
CCc1cnc(N2[C@@H](C#N)[C@H](c3ccccc3)[C@@H]2CO)s1	13	27	0	.	.	.	.	.
O=C(CCNc1ccc(Cl)c(C(F)(F)F)c1)c1ccccc1	.	.	.	1	.	.	.	.
COc1ccc(NC(=O)Nc2ccc3c(c2)C(=O)N([C@@H](C)CO)C[C@H](C)[C@H](CN(C)Cc2ccc4c(c2)OCO4)OCCCC[C@@H](C)O3)cc1	-67	103*	0	1	103*	54	0	8
COc1ccccc1NC(=O)N1CCCCN2[C@@H](CO)[C@H](c3ccc(C#Cc4ccccc4)cc3)[C@@H]2C1	?	112*	-3	.	92	108*	118*	104*
COc1ccc(S(=O)(=O)NCCc2ccc(OC)c(OC)c2)cc1C	.	.	.	0	.	.	.	.
C[C@H]1CCCCO[C@H](CN(C)C(=O)Nc2ccc(F)cc2)[C@@H](C)CN([C@@H](C)CO)C(=O)c2cc(NC(=O)Nc3cccc4ccccc34)ccc2O1	-46	117*	0	0	113*	93	-17	-18
COc1ccc(C#Cc2ccc3c(c2)[C@H]2[C@H](CCN2C(=O)c2ccncc2)[C@H](CO)N3)cc1	-60	101*	0	.	107*	61	26	38*
SMILES	Pf Dd2 inh	T cruzi growth-1	KDM4C inh	IDH1 mut inh	T cruzi growth-2	T cruzi growth-3	NIH3T3 tox	NIH3T3 tox 2
CN(C)CC#Cc1ccc([C@H]2[C@@H](CO)N3CCCCN(C(=O)C4CC4)C[C@@H]23)cc1	14	49	.	.	.	.	.	.
C[C@H]1CN([C@@H](C)CO)C(=O)c2cccc(NC(=O)c3ccncc3)c2O[C@@H]1CN(C)Cc1ccc(-c2ccccc2)cc1	-44	?	0	.	85	89	17	47*
C[C@H]1CCCCO[C@@H](CN(C)C(=O)Cc2ccccc2)[C@@H](C)CN([C@@H](C)CO)C(=O)c2cc(NS(=O)(=O)c3ccc(Cl)cc3)ccc2O1	-65	101*	-2	.	109*	80	-23	17
Cn1cnc(S(=O)(=O)N2CC[C@@H]3[C@@H](CO)Nc4ccc(-c5ccc(F)cc5)cc4[C@@H]32)c1	-69	?	1	.	105*	75	-26	-7
Cc1noc(C)c1S(=O)(=O)Nc1ccc2c(c1)C(=O)N([C@@H](C)CO)C[C@H](C)[C@@H](CN(C)Cc1ccc(C(F)(F)F)cc1)OCCCC[C@H](C)O2	-8	103*	-1	.	104*	74	-5	104*
O=C(COc1ccc(Cl)cc1C1C2=C(CCCC2=O)NC2=C1C(=O)CCC2)Nc1ccc(Cl)cc1	.	.	.	0	.	.	.	.
CC(C)C#Cc1ccc2c(c1)O[C@H](CN(C)Cc1ccncc1)[C@H](C)CN([C@H](C)CO)S2(=O)=O	-27	101*	0	1	99*	72	?	50*
O=C(Oc1ccccc1)c1cccc(COC(=O)c2cc(=O)[nH]c3ccccc23)c1	.	.	.	0	.	.	.	.
O=S(=O)(c1ccccc1F)N1CCCCN2[C@H](CO)[C@@H](c3ccc(-c4cccnc4)cc3)[C@@H]2C1	31	94	1	.	.	.	.	.
Cc1cc(OCC(=O)Nc2ccc(O)c(-c3nc4ccccc4s3)c2)ccc1Cl	.	.	.	0	.	.	.	.

Bioassay records deposited in PubChem BioAssay by Broad Institute.
